Measurements as given in ChEMBL document CHEMBL3046935, “Bioassay-directed isolation and identification of phytotoxic and fungitoxic acetylenes from Conyza canadensis” (J Agric Food Chem, 2012).
Activity calls are given as the source filed them. The calls are words filed in the database; no cut-off is given here.

Tests used:
Agrostis stolonifera = assay: Phytotoxicity against Agrostis stolonifera seeds assessed as inhibition of germination of seeds at 1 mg/mL after 7 days; assay type: organism-based; conditions: in vivo, 168 h
How it was run: (§1)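 Seeds (5 mg lettuce or 10 mg bentgrass) were placed on filter paper in 24-well plates with 250 μL of test solution per well (acetone 3% final). Solvent-only wells served as controls. Plates were sealed and kept at 26 °C under continuous light for 7 days. Germination was rated visually on a 0−5 scale against untreated controls (0 = no effect, 5 = no growth/germination), with experiments in duplicate.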

Lactuca sativa = assay: Phytotoxicity against […] dicot Lactuca sativa (lettuce) seeds assessed as inhibition of germination of seeds at 1 mg/mL after 7 days; assay type: organism-based; conditions: in vivo, 168 h; how it was run: as §1
Colletotrichum fragariae [1] = assay: Antifungal activity against Colletotrichum fragariae assessed as growth inhibition at 0.3 to 30 uM by Ninety-Six Well microbioassay; assay type: functional, organism-based
How it was run: (§2)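 Fungi (the Colletotrichum isolates came from strawberry anthracnose lesions) were grown on PDA at 24 ± 2 °C under a 12 h photoperiod. They were tested in 96-well microtiter dose-response format at final concentrations of 0.3, 3.0 and 30.0 μM, in duplicate. Growth was read as absorbance at 620 nm at 0, 24, 48 and 72 h, with solvent controls.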

Colletotrichum fragariae [2] = assay: Antifungal activity against Colletotrichum fragariae assessed as growth inhibition at 10 ug/spot by […]; assay type: functional
Colletotrichum acutatum [3] = assay: Antifungal activity against Colletotrichum acutatum assessed as growth inhibition at 10 ug/spot by […]; assay type: functional
[4] = tested on: Colletotrichum gloeosporioides; assay: Antifungal activity against Colletotrichum gloeosporioides assessed as growth inhibition at 10 ug/spot by […]; assay type: functional
Lemna aequinoctialis = assay: Inhibition of growth of Lemna paucicostata
[5] = tested on: Colletotrichum gloeosporioides; assay: Antifungal activity against Colletotrichum gloeosporioides assessed as growth inhibition at 0.3 to 30 uM by Ninety-Six Well microbioassay; assay type: functional, organism-based; how it was run: as §2
Colletotrichum acutatum [6] = assay: Antifungal activity against Colletotrichum acutatum assessed as growth inhibition at 0.3 to 30 uM by Ninety-Six Well microbioassay; assay type: functional, organism-based; how it was run: as §2

SMILES	Activity (Agrostis stolonifera)	Activity (Lactuca sativa)	Activity (Colletotrichum fragariae [1])	diameter of the inhibition zone (DIZ) (Colletotrichum fragariae [2])	diameter of the inhibition zone (DIZ) (Colletotrichum acutatum [3])	diameter of the inhibition zone (DIZ) [4]	IC50 (Lemna aequinoctialis)	Activity [5]	Activity (Colletotrichum acutatum [6])
C/C=C\C#CC#C/C=C\C(=O)OC [(2Z,8Z)-MATRICARIA ACID METHYL ESTER]	Toxic	Toxic	–	–	–	–	–	–	–
CCCC#C/C=C1/C=CC(=O)O1 [(4Z)-LACHNOPHYLLUM LACTONE]	Toxic	Toxic	Active	0.3 mm	0.75 mm	0.58 mm	104 µM	Active	Active
C/C=C\C#C/C=C1/C=CC(=O)O1 [(4Z,8Z)-MATRICARIA LACTONE]	Toxic	Toxic	Active	2.65 mm	0.7 mm	0.98 mm	220 µM	Active	Active
